{"source": "paper PMC4586255", "about": "(DNA repair, 2010)", "key": {"[1]": {"molecular_target": "PCNA (Homo sapiens, UniProt P12004)", "sequence (P12004 whole entry)": "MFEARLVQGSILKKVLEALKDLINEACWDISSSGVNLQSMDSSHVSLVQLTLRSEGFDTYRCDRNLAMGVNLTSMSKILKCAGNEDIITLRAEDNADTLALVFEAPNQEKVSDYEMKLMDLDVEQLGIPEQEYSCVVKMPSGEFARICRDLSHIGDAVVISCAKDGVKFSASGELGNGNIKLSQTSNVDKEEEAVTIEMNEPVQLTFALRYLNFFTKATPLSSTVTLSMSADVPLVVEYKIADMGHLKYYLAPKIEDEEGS", "assay": "Isothermal titration calorimetry of hEXO1 peptides with purified PCNA", "format": "binding", "conditions": "ITC, 30 °C, pH 7.5; 18 μM PCNA, 200 μM p22; no dilution effects in pure buffer"}, "[2]": {"test_system": "hEXO1", "conditions": "hEXO1-hMLH1 interaction, ref [15], cited from earlier work"}, "[3]": {"test_system": "PCNA replication foci in NIH3T3 cells", "format": "cell-based, murine", "conditions": "for foci formation and co-localization with PCNA during S-phase: 24–48 h", "summary_of_the_method": "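Murine NIH3T3 cells were kept in DMEM with 10% FBS and penicillin/streptomycin at 37 °C, 10% CO₂. Cells (2*10⁵ per glass-bottom dish) were seeded 24 h before ExGen500 co-transfection with 3 μg total plasmid (CFP-PCNA plus YFP fusion). Confocal imaging at 24–48 h. Co-transfected cells were counted and binned by pattern, e.g. \"no foci\" (diffuse CFP-PCNA, diffuse nuclear YFP).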"}, "[4]": {"test_system": "PCNA replication foci in HCT116 cells", "assay": "Co-localization with PCNA in replication foci in HCT116 cells", "format": "cell-based", "conditions": "HCT116 cell line (hMLH1 deficient); Fig. S5"}, "[5]": {"conditions": "NIH3T3 cells co-transfected with CFP-PCNA"}}, "note": "Residues, ends and D or L forms follow the SMILES beside them.", "data": [{"molecule": "CC[C@H](C)[C@H](NC(=O)[C@H](CCC(N)=O)NC(=O)[C@H](CC(C)C)NC(=O)CNC(=O)[C@@H]1CCCN1C(=O)[C@H](CCCCN)NC(=O)[C@@H](N)CC(N)=O)C(=O)N[C@@H](CCCCN)C(=O)N[C@@H](CC(C)C)C(=O)N[C@@H](CC(N)=O)C(=O)N[C@@H](CCC(=O)O)C(=O)N[C@@H](CC(C)C)C(=O)N[C@@H](Cc1c[nH]c2ccccc12)C(=O)N[C@@H](CCCCN)C(=O)N[C@@H](CC(N)=O)C(=O)N[C@@H](Cc1ccccc1)C(=O)NCC(=O)N[C@@H](Cc1ccccc1)C(=O)N[C@@H](CCCCN)C(=O)N[C@@H](CCCCN)C(=O)N[C@@H](CC(=O)O)C(=O)N[C@@H](CO)C(=O)O", "note": "[hEXO1 p22] (H-NKPGLQIKLNELWKNFGFKKDS-OH; N-terminus and C-terminus assumed)", "values": [{"measurement": "heat exchange of binding reaction with PCNA", "setting": "[1]", "value": "exothermic heat exchange"}]}, {"molecule": "hEXO1-hMLH1: hEXO1-hMLH1 complex", "values": [{"measurement": "exonuclease activity on heteroduplex substrate", "setting": "[2]; heteroduplex substrate", "value": "inhibits exonuclease activity on a heteroduplex substrate"}, {"measurement": "exonuclease activity on homoduplex substrate", "setting": "[2]; homoduplex substrate", "value": "did not inhibit exonuclease activity on a homoduplex substrate"}]}, {"molecule": "hMSH6: fusion protein, CFP or YFP tagged MMR protein", "values": [{"measurement": "foci formation and co-localization with PCNA during S-phase", "setting": "[3]; [5]", "value": "form PCNA co-localizing foci throughout S-phase"}]}, {"molecule": "human exonuclease 1 [YFP-hEXO1]", "values": [{"measurement": "Small foci (CFP-PCNA)", "setting": "[3]; CFP channel (CFP-PCNA) in cells co-expressing the hEXO1 protein, early S-phase foci, 50 co-transfected cells", "value": 28, "unit": "%"}, {"measurement": "Large foci (CFP-PCNA)", "setting": "[3]; CFP channel (CFP-PCNA) in cells co-expressing the hEXO1 protein, late S-phase foci, 50 co-transfected cells", "value": 12, "unit": "%"}, {"measurement": "Mid Foci (CFP-PCNA)", "setting": "[3]; CFP channel (CFP-PCNA) in cells co-expressing the hEXO1 protein, mid S-phase foci, 50 co-transfected cells", "value": 14, "unit": "%"}, {"measurement": "cells showing diffuse nuclear staining", "setting": "[3]; [5]", "value": 40, "unit": "%"}, {"measurement": "foci formation and co-localization with PCNA during S-phase", "setting": "[3]; [5]", "value": "co-localize in discrete nuclear foci"}, {"measurement": "sub-cellular localization", "setting": "[3]; NIH3T3 cells, confocal imaging", "value": "only rarely observed in the cytoplasm"}, {"measurement": "co-localization with PCNA in replication foci", "setting": "[4]", "value": "co-localize with PCNA in replication foci in the HCT116 cell line"}]}]}
